RGS4 inh: RGS4 inhibitors, primary screen, cell-based, HEK293 M3R inducible RGS4, calcium flux; Fluo-4 calcium flux; active compounds read high; triggered by carbachol at its EC20; B-score at 10 µM; 0.45% of 310,000 active; AID 463165, 2010; Regulator of G-protein signaling 4 (Homo sapiens), P49798;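 active means B-score, a plate-corrected calcium signal, over three deviations above library mean, with baseline fluorescence within five deviations of library mean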;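 further: RGS4 expression induced by doxycycline in cells with stable M3 receptor; B-score is computed from the integrated fluorescence ratio over baseline after carbachol; higher B-score means a larger calcium signal and so more RGS4 inhibition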
Target sequence (P49798 whole entry, looked up): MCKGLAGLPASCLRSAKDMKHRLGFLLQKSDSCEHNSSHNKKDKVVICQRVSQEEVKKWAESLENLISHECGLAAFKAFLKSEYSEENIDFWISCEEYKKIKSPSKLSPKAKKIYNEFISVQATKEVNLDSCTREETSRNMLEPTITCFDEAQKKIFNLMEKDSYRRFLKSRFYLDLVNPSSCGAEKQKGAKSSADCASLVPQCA
RGS4 act: RGS4 potentiators or activators, primary screen, cell-based, HEK293 M3R inducible RGS4, calcium flux | carbachol calcium flux Fluo4; active compounds read low | B-score at 10 µM | 0.92% of 310,000 active | AID 463111, 2010;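 active means B-score of the integrated calcium signal more than 4 SD below the library mean, with starting fluorescence not abnormally high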;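 further: negative B-score means reduced calcium response which marks RGS4 activation or potentiation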
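Material: M3R-expressing HEK293 line, RGS4 induced by doxycycline | Schedule: Overnight RGS4 induction, 30 min dye load 37 °C, 20 min compound RT | Measured by: Fluo4 fluorescence kinetic imaging of calcium | Read-out: Integrated calcium ratio converted to B score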
MrgX1 agonist: agonists of human MrgX1 receptor, primary screen, HEK293 cells, Fluo-4 calcium flux | Fluo-4 calcium fluorescence, agonist mode; active compounds read high | B-score at 10 µM | 0.44% of 310,000 active;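 active means calcium response B-score plate-corrected fluorescence ratio at least 3 library SD, with starting fluorescence B-score inside 5 SD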
Target sequence (Q96LB2 whole entry, looked up): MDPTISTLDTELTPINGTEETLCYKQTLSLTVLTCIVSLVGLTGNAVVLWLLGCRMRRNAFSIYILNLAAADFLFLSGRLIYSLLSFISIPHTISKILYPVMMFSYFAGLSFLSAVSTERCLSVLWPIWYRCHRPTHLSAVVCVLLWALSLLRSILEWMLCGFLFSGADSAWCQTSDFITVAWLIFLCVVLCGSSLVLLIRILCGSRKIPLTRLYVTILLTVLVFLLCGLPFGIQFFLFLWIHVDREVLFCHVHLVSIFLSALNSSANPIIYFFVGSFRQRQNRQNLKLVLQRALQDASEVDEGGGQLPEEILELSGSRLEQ
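System: HEK293 cells stably expressing human MrgX1 receptor; Dosing: test compound in the initial addition of three; Schedule: overnight plating, then 30 min 37 °C plus 30 min room-temperature dye loading; Detection: kinetic calcium dye fluorescence, Fluo-4 NW; Controls: per-plate positive and negative controls for Z′ factor.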
MrgX1 antag: antagonists of human MrgX1 receptor, primary screen, HEK293 cells, Fluo-4 calcium flux | BAM8-22 antagonism; active compounds read low | 1.3% of 310,000 active | B-score at 10 µM;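 active means calcium-response B-score plate-corrected more than 3 library SD below zero, starting fluorescence within 5 deviations, no agonist response on first addition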;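 further: peak minus trough fluorescence over baseline after final BAM8-22 challenge near maximal dose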
MrgX1 allo act: positive allosteric modulators of MrgX1, primary screen, HEK293 cells, Fluo-4 calcium flux; 0.63% of 310,000 active; Mas-related G-protein coupled receptor member X1 (Homo sapiens), Q96LB2; B-score at 10 µM; AID 588675, 2011; FDSS; active compounds read high;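 active means plate-corrected calcium response at least 3 library SD above typical, normal starting fluorescence, not activating the receptor alone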;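 further: compound read alongside a low EC10 to EC30 dose of BAM8-22 agonist; peak minus trough fluorescence over baseline measured at the second addition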
RGS4 activ val: reduced carbachol calcium response, RGS4-induced M3R cells, confirmation, RGS4 activator project, cell-based, HEK293 M3R/RGS4 inducible, calcium flux, duplicate. shares compounds with RGS4 act. carbachol calcium flux Fluo4. inhibition, % at 10 µM. 89% of 1,100 active;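 active means inhibition above 3 SD of the buffer control wells, cut at about 41% in these data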;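 further: signal is the integrated peak-minus-minimum Fluo4 fluorescence over baseline ratio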
M3R Ca counter: activity in cells without induced RGS4 expression; AID 602283; inhibition, % at 10 µM; HEK293 M3R non-induced RGS4, Fluo4 calcium flux; after carbachol challenge at its EC90; shares compounds with RGS4 act; 82% of 1,100 active;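 active means inhibition exceeding 3 SD of buffer-only control wells, cut at about 26% in these data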;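 further: percent drop in integrated peak-minus-baseline over baseline Fluo4 ratio after carbachol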
Large screens that a line does not name were inactive (follow-up assays come after a bar, where shown). Sampled rows, rich in hits. Any-hit rate of the full collection: about 3.5%.

O=C(Nc1ccccc1Cl)OC1CN2CCC1CC2 (stereo not given)	RGS4 act -8.5 | RGS4 activ val 88 | M3R Ca counter 62
N/C(=N/[N+](=O)[O-])N1CCN(C(=O)Oc2ccc([N+](=O)[O-])cc2)CC1	none
CCOc1ccccc1N=C1SCCCN1C	none
O=C1NC(=O)N(c2ccccc2F)C(=O)/C1=C/c1cn(CC(=O)N2CCOCC2)c2ccccc12	RGS4 inh 9.92
CN(CC1COc2ccccc2O1)c1nc(-c2cccnc2)nc2ccccc12 (stereo not given)	RGS4 act -10 | RGS4 activ val 90 | M3R Ca counter 93
COc1ccccc1N1C(=O)CC(=O)NC1=O	none
O=C(Nc1cccc(Cl)c1)OC1CN2CCC1CC2 (stereo not given)	none
CN[C@H]1C[C@H]2O[C@@](C)([C@H]1OC)n1c3ccccc3c3c4c(c5c6ccccc6n2c5c31)C(=O)NC4	RGS4 inh 4.93, MrgX1 allo act 10.2
CCC1(OC(=O)c2ccccc2)CC(C)N(C)CC1C (stereo not given)	none
CN1CCN(CCC(C#N)(c2ccccc2)c2ccccc2)CC1	RGS4 act -7.7 | RGS4 activ val 94 | M3R Ca counter 92
C[N+]12CCC(CC1)C(C(O)(c1cccc(Cl)c1)c1cccc(Cl)c1)C2 (stereo not given)	RGS4 act -9.15
Cc1ccccc1C(O)(Cc1ccccc1)C1CN2CCC1CC2 (stereo not given)	RGS4 act -8.2 | RGS4 activ val 92 | M3R Ca counter 88
CN1CCN(Cc2cn(C)c3ccccc23)CC1CCO (stereo not given)	none
COc1ccc(-c2nc3ccc(C(=O)N4CCC5(CC4)OCCO5)cc3nc2-c2ccc(OC)cc2)cc1	none
O=C(c1ccc(Cl)cc1)C1CCCN(Cc2ccc3c(c2)OCCO3)C1 (stereo not given)	RGS4 act -8.7 | RGS4 activ val 91 | M3R Ca counter 41
Cc1cc(Cl)ccc1C(=O)C1CCCN(C2CCSCC2)C1 (stereo not given)	RGS4 act -10 | RGS4 activ val 90 | M3R Ca counter 69
OC(C#CCN1CCOCC1)(c1ccccc1)C1CCCC1 (stereo not given)	RGS4 act -8.9 | RGS4 activ val 56 | M3R Ca counter 84
O=C(Nc1ccccc1F)OC1CN2CCC1CC2 (stereo not given)	RGS4 act -10 | RGS4 activ val 51 | M3R Ca counter inactive
CCc1cc(=O)oc2c(C)c(OCC(=O)N3C[C@H]4C[C@@H](C3)c3cccc(=O)n3C4)ccc12	none
C/C=C1/C[N+]2(C)CCC34C(=C(C=O)[C@H]1C[C@@H]32)Nc1ccccc14 (stereo not given in full)	none (no result: RGS4 inh, RGS4 act)
O=c1cc(C(F)(F)F)c2cc3c4c(c2o1)CCCN4CCC3	RGS4 act -9.1 | RGS4 activ val 98 | M3R Ca counter 94
O=C(c1cccc(Cl)c1)C1CCCN(Cc2cccc3cnccc23)C1 (stereo not given)	RGS4 act -7.6 | RGS4 activ val 52 | M3R Ca counter 84
O=C1CN(O)C(c2ccccc2Cl)=c2cc(Br)ccc2=N1	none
Cc1ccc2c(c1)CC1(CN2C)C(=O)NC(=O)N(c2ccccc2C)C1=O (stereo not given)	MrgX1 antag -8.46
C=CCN1C(=O)/C(=C/c2ccc3c(c2)CCCN3CCC)C(=O)NC1=S	none
Fc1ccc(C(OCCN2CCCC2)c2ccc(F)cc2)cc1	RGS4 act -9.3 | RGS4 activ val 88 | M3R Ca counter 37
CCOc1ccc(N2C(=O)NC(=O)/C(=C/c3cnc(SC)nc3)C2=O)cc1	none
CCOP(=O)(OCC)c1cccc(OP(=O)(c2cccc([N+](=O)[O-])c2)c2cccc([N+](=O)[O-])c2)c1	none
CN(C)C(=O)Oc1ccc2c(c1)O/C(=C\c1cccc(Cl)c1)C2=O	none
Cc1ccc2c(c1Cl)NC(C(=O)O)C1CC(Sc3ccccc3[N+](=O)[O-])C(Cl)C21 (stereo not given)	none
Clc1ccc(OCC#CCN2CCCC2)cc1	RGS4 act -9.6 | RGS4 activ val 54 | M3R Ca counter inactive
COC(=O)C1=C(c2ccccc2)C[C@@H]2CC[C@H]1N2C(=O)NC1CCCCC1	none
C=CCC1(Nc2ccccc2)CC(C)N(C)CC1C (stereo not given)	RGS4 act -7.7 | RGS4 activ val 59 | M3R Ca counter 84
O=C(c1ccc(C(F)(F)F)cc1)C1CCCN(C2CCSCC2)C1 (stereo not given)	RGS4 act -12 | RGS4 activ val 90 | M3R Ca counter 48
CC1(C)CC[C@]2(C)CC[C@]3(C)C4C[C@@H]5OO[C@@]6(O5)C(CCCC6(C)C)[C@]4(C)CC[C@@]3(C)C2C1 (stereo not given in full)	none (no result: RGS4 inh, RGS4 act)
C=CCN1C(=O)NC(=O)/C(=C/c2ccoc2)C1=O	MrgX1 antag -6.46
Cc1cc(OCC(=O)NCc2ccc(S(N)(=O)=O)cc2)c2c3c(c(=O)oc2c1)CCC3	none
CC1CCN(c2cc(Br)c([N+](=O)[O-])cc2F)CC1	none
CN1CCC(O)(c2ccc(Cl)cc2)C(C(=O)c2ccc(Cl)cc2)C1 (stereo not given)	RGS4 act -9.6 | RGS4 activ val 94 | M3R Ca counter 66
CC(Cc1ccccc1Sc1ccccc1O)N(C)C (stereo not given)	RGS4 act -8.6 | RGS4 activ val 93 | M3R Ca counter 91
Cc1cccc(NP(=O)(Oc2ccccc2)Oc2ccccc2)c1C	none
O=[N+]([O-])NC1=NCCN1Cc1ccc(Cl)nc1	none
O=C1NC(=O)N(Cc2ccccc2Cl)C(=O)/C1=C/c1cccs1	none
CCN(CC)P(=O)(Oc1ccccc1)Oc1ccccc1	none
Cc1ccc(C2C(=O)NC(=O)NC2=O)cc1	none
CCC1=CCN(CCc2c(C)[nH]c3ccccc23)CC1	none
CC1CN=C(Nc2cccc3ccccc23)S1 (stereo not given)	RGS4 act -8.5 | RGS4 activ val inactive | M3R Ca counter inactive
